RBBP9 inh = human RBBP9 hydrolase inhibition. O75884. recombinant RBBP9, FP-Rh probe fluorescence polarization. inhibition, % at 7.94 µM. hit rate 0.2% among 220,000;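 active = inhibition above the campaign mean of all tested compounds plus 3 SD, cut at about 14% in these data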;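 note: plate controls were DMSO wells with RBBP9 for no effect and wells lacking RBBP9 protein for full effect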
Target sequence (O75884 whole entry, looked up): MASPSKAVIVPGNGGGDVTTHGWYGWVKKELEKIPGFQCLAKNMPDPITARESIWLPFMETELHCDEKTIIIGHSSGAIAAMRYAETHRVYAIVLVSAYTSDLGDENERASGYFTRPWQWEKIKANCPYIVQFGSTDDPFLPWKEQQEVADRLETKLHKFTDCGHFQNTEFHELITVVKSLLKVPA
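Test system: recombinant human RBBP9; Timing: 30 min then 45 min, 25 °C; Detection: fluorescence polarization; Control set: RBBP9 with DMSO as uninhibited control, no-protein wells as full inhibition; Compound dosing: one concentration, 7.94 µM nominal, 0.794% DMSO; Probe or stimulus: FP-Rh activity-based probe, 375 nM before mixing.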
TbHK1 inh = blocks Trypanosoma brucei hexokinase 1 activity | recombinant TbHK1, G6PDH-coupled NADH A340 | inhibition, % at 10 µM | hit rate 0.11% among 220,000 | AID 1430;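 active = inhibition of 50% or more in the single-dose primary screen; inactive = inhibition below 50%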
TNF death inh = blocks TNF-alpha induced death of Jurkat FADD-/- cells. Jurkat FADD-/- TNF necroptosis rescue, ATP luminescence, 24 h; 0 = TNF only, 100 = no-TNF cells. activation (protection from cell death), % at 10 µM. hit rate 0.068% among 220,000;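 active = activation, meaning protection from cell death, of at least 50% relative to plate controls; inactive = activation below 50%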;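 note: necroptosis triggered by 40 ng/mL TNF-alpha added together with compound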
zVAD death inh = L929 zVAD cell death inhibition | L929 zVAD necroptosis rescue, ATP luminescence, 24 h; with zVAD 60 µM | viability rescue, % at 10 µM | hit rate 0.38% among 220,000;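 active = activation, scaled between plate controls, above about 75%, limit read from the data; inactive = activation under that limit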;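 note: 0% = zVAD with DMSO and 100% = DMSO alone without zVAD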
PfM18AAP inh-1 = blocks P. falciparum M18 aspartyl aminopeptidase | recombinant PfM18AAP, H-Glu-NHMec fluorogenic cleavage | hit rate 1.2% among 290,000 | inhibition, % at 7.35 µM;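 active = inhibition above the campaign mean inhibition over all tested compounds plus 3 SD, cut at about 28% in these data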;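 note: 0% = plate median of test compound wells and 100% = 2 mM ZnCl2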
Hep lipid drop = hepatic lipid droplet formation modulation; AML12 mouse hepatocytes, oleate lipid droplets, BODIPY imaging; inhibition, % at 6.5 µM; hit rate 0.4% among 240,000;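 active = lipid droplet intensity inhibited by at least 50%, with more than 500 cells counted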
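Test system: AML12 hepatocytes (mouse); reagent: oleate loading, 100 µM; dosing: one dose, 6.5 µM compound; incubation: overnight exposure; signal: fluorescence imaging, 20x objective, two fields per well; read-out basis: % inhibition of corrected integrated BODIPY droplet signal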
PfM18AAP inh-2 = confirmation of Plasmodium falciparum M18 aspartyl aminopeptidase inhibitors; shares compounds with PfM18AAP inh-1; recombinant PfM18AAP, H-Glu-NHMec fluorogenic cleavage; inhibition, % at 7.35 µM; hit rate 28% among 2,400; AID 2170;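 active = mean inhibition over replicate wells above the hit cutoff set for the earlier primary screen, cut at about 29% in these data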;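 note: 0% = median of test compound wells and 100% = 2 mM ZnCl2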
CTSL1 confirm = counter-screen for PFM18AAP inhibitors: confirmation of human cathepsin L inhibitors; shares compounds with PfM18AAP inh-1; purified cathepsin L1, Z-Leu-Arg-MCA fluorescence; inhibition, % at 5.96 µM; 2,400 tested, under 10 active; AID 2178;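 active = average inhibition across replicates above the hit cutoff set in the earlier primary screen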;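 note: 0% = median of test compound wells and 100% = Z-Phe-Ala-diazomethylketone 1 µM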
Target sequence (P07711 whole entry, looked up): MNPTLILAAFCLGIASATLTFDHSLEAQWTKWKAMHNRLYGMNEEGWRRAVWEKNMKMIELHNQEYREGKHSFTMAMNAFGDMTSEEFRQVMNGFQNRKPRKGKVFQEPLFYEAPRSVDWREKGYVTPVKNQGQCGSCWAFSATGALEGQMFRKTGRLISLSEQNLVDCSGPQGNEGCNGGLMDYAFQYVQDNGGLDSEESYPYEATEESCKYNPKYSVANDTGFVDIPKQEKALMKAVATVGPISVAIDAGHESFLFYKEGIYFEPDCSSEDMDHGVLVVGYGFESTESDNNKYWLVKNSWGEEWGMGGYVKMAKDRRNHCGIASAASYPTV
Active calls of the source: *. Only some compounds are listed: those with a hit (about 2% of all), similar ones and a draw of the others.

O=C(CN1CCN(c2ccccc2)CC1)Nc1ccc(Oc2ccccc2)cc1 was read as RBBP9 inh 7, TbHK1 inh -9, TNF death inh 1, zVAD death inh 0, PfM18AAP inh-1 1 and Hep lipid drop -5.
Cc1ccc(-n2c(CCc3nc4ccccc4[nH]3)n[nH]c2=S)cc1 was read as RBBP9 inh -7, TbHK1 inh -3, TNF death inh 0, zVAD death inh 0, PfM18AAP inh-1 33*, Hep lipid drop 5, PfM18AAP inh-2 -20 and CTSL1 confirm -6.
CCOC(=O)C1(Cc2ccc(Cl)cc2)CCN(C(=O)CCc2ccncc2)CC1 was read as RBBP9 inh 8, TbHK1 inh -7, TNF death inh 2, zVAD death inh -1, PfM18AAP inh-1 0 and Hep lipid drop -8.
Screening COc1ccc(C)cc1NC(=O)NNC(=O)c1ccoc1C returned PfM18AAP inh-1 47*, Hep lipid drop 16, PfM18AAP inh-2 20 and CTSL1 confirm -1.
Screening Cc1ccc(C)c(NC(=S)NCCc2ccc(F)cc2)c1 returned RBBP9 inh -8, TbHK1 inh -6, TNF death inh -12, zVAD death inh -1, PfM18AAP inh-1 3 and Hep lipid drop -76.
`Nc1nonc1C(=Nc1ccccc1)NO` gave RBBP9 inh -6, TbHK1 inh 8, TNF death inh -3, zVAD death inh -1, PfM18AAP inh-1 43*, PfM18AAP inh-2 31* and CTSL1 confirm 0.
COc1cc(C(=S)N2CCOCC2)cc(OC)c1OC(=O)Cc1ccc(F)cc1 was read as RBBP9 inh -5, TbHK1 inh 27, TNF death inh 1, zVAD death inh 0, PfM18AAP inh-1 36*, Hep lipid drop -24, PfM18AAP inh-2 -8 and CTSL1 confirm 1.
For Cc1cc(NNC(=O)Nc2cccc(Cl)c2)nc2c1c(C)nn2C the results were RBBP9 inh -5, TbHK1 inh -2, TNF death inh -11, zVAD death inh -1, PfM18AAP inh-1 39*, Hep lipid drop -10, PfM18AAP inh-2 28 and CTSL1 confirm 3.
`Cc1ccccc1-n1c(C)cc(/C=N/Nc2ccc([N+](=O)[O-])cn2)c1C` gave RBBP9 inh 0, TbHK1 inh -17, TNF death inh 0, zVAD death inh 0, PfM18AAP inh-1 45*, Hep lipid drop 2, PfM18AAP inh-2 -31 and CTSL1 confirm 5.
C=CCNCC(=O)NN=C(c1ccccc1)c1ccccc1 was read as RBBP9 inh -6, TbHK1 inh 1, TNF death inh -3, zVAD death inh 0, PfM18AAP inh-1 8 and Hep lipid drop -13.
COC(CNC(=O)c1ccc2c(c1)ncn2-c1ccc(F)cc1F)OC was read as RBBP9 inh 1, TbHK1 inh 1, TNF death inh 2, zVAD death inh 13, PfM18AAP inh-1 -12 and Hep lipid drop 19.
For CCN(CC)CCN1C(=O)C(=O)/C(=C(/O)c2ccc(S(=O)(=O)N3CCOCC3)cc2)C1c1ccc(C)cc1 (stereo unspecified) the results were PfM18AAP inh-1 5 and Hep lipid drop -2.
`Cc1cc(C)cc(Nc2ccc(C(=O)O)cc2[N+](=O)[O-])c1` gave PfM18AAP inh-1 5 and Hep lipid drop -1.
CCOC(=O)c1c(NC(=O)N/N=C/c2ccccc2OCC)sc(C(C)=O)c1C was read as RBBP9 inh -7, TbHK1 inh -28, TNF death inh 2, zVAD death inh 1, PfM18AAP inh-1 -9 and Hep lipid drop -8.
For O=C(CN1C(=O)c2ccccc2S1(=O)=O)c1ccc(O)c(O)c1 the results were RBBP9 inh -3, TbHK1 inh -53, TNF death inh 0, zVAD death inh 1, PfM18AAP inh-1 47*, Hep lipid drop 5, PfM18AAP inh-2 35* and CTSL1 confirm 5.
`CCCCOc1ccccc1/C=N/NC(=O)CC#N` gave RBBP9 inh -9, TbHK1 inh -5, TNF death inh -1, zVAD death inh 1, PfM18AAP inh-1 38*, Hep lipid drop 18, PfM18AAP inh-2 -13 and CTSL1 confirm -6.
`CNC(=S)NNC(=O)c1c(C)nc2cc(C)ccn12` gave RBBP9 inh 3, TbHK1 inh -22, TNF death inh -1, zVAD death inh 1, PfM18AAP inh-1 47*, Hep lipid drop 32, PfM18AAP inh-2 7 and CTSL1 confirm -5.
CC(=O)c1cc2c(cc1NS(=O)(=O)c1ccc(C)cc1)OCCO2 was read as RBBP9 inh 0, TbHK1 inh 5, TNF death inh -9, PfM18AAP inh-1 -1 and Hep lipid drop -12.
`COc1cc(OC)c(C(=O)NCCCN2CCOCC2)cc1OC` gave RBBP9 inh 0, TbHK1 inh 2, TNF death inh 1, zVAD death inh 2, PfM18AAP inh-1 57*, Hep lipid drop 2, PfM18AAP inh-2 -35 and CTSL1 confirm -3.
For COc1cccc(/C=N/Nc2nnc(C)n2N)c1OCc1ccccc1Cl the results were RBBP9 inh -9, TbHK1 inh -3, TNF death inh -1, zVAD death inh 2, PfM18AAP inh-1 41*, Hep lipid drop -9, PfM18AAP inh-2 -31 and CTSL1 confirm 2.
Screening CCOc1ccc(OCC)c(NC(=O)CSCC(=O)O)c1 returned RBBP9 inh -10, TbHK1 inh -3, TNF death inh -1, zVAD death inh 0 and PfM18AAP inh-1 0.
`CCOC(=O)c1cnc2c(C(=O)OC)cccc2c1NCc1ccco1` gave RBBP9 inh -10, TbHK1 inh -12, TNF death inh -5, zVAD death inh -1, PfM18AAP inh-1 41*, Hep lipid drop -9, PfM18AAP inh-2 -30 and CTSL1 confirm 4.
For N#CC1=C(N)Nc2ncnn2C1c1ccccc1 (stereo unspecified) the results were RBBP9 inh -4, TbHK1 inh 35, TNF death inh -1, zVAD death inh 0, PfM18AAP inh-1 38*, Hep lipid drop 0, PfM18AAP inh-2 -41 and CTSL1 confirm 0.
`CNC(=O)c1c(NC(=O)c2ccco2)sc2c1CCCC2` gave PfM18AAP inh-1 5 and Hep lipid drop 13.
`Cn1c(SCC(=O)c2ccc(O)c(O)c2)nnc1-c1cccs1` gave RBBP9 inh 2, TbHK1 inh -17, TNF death inh 3, zVAD death inh 2, PfM18AAP inh-1 46*, PfM18AAP inh-2 8 and CTSL1 confirm 0.
